Results from ChEMBL document CHEMBL3232756, “Synthesis and biological evaluation of N-dehydrodipeptidyl-N,N'-dicyclohexylurea analogs” (Eur J Med Chem, 2014).
≈ marks a conversion by molar mass, not a printed value.

Columns and labels:
[1] = test system: Brain; test: Antioxidant activity against lipid peroxidation in Wister rat brain homogenates assessed as thiobarbituric acid reactive substance formation after 30 mins by spectrophotometer analysis; type: functional, tissue-based; details: 0.5 h
Method in brief: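 Whole brain minus cerebellum from overnight-fasted rats of either sex, 200–220 g. Homogenized 10% w/v in 0.15 M KCl and spun at 800 rpm for 10 min. Reaction incubated 37 °C for 30 min, then TBA:TCA (1:1) and BHT added, heated 80 °C for 20 min, cooled, centrifuged, A532 read.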

[2] = test system: Mus musculus; test: Acute toxicity in Swiss albino mouse assessed as mortality up to 1500 mg/kg, po; type: organism-based; design: dose 1500 mg/kg, route oral; details: in vivo
Method in brief: (§1)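 Swiss albino mice (6–8 weeks, 25–30 g) were dosed orally at 500, 1000 or 1500 mg/kg, following OECD guidelines. Body weight, food and water intake, behavioural patterns and mortality were recorded and compared with a control group.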

[3] = test system: Radical scavenging activity; test: Antioxidant activity assessed as DPPH radical scavenging activity after 20 to 30 mins; type: functional
Method in brief: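 Test solution (2 ml at 25, 50, 75, 100, 125) mixed with 2 ml ethanolic DPPH, held in the dark at ambient temperature 20–30 min, then A517 read against an ethanol blank. Tocopherol used as standard. % scavenging = (Acontrol−Atest)/Acontrol×100, run in triplicate. IC50 read graphically from the % scavenging versus concentration plot.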

[4] = test system: Candida albicans; test: Antimicrobial activity against Candida albicans MTCC 227 at 0.02 ml of 1 mg/ml after 24 hrs by cup plate method; type: functional; details: MTCC 227, 24 h, read-out: DIZ
Method in brief: (§2)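 Cup-plate diffusion on Mueller-Hinton/nutrient agar swab-streaked with suspension, 6 mm cups bored. Each compound at 1 mg/ml in DMSO, 0.02 ml per cup; DMSO as solvent control. Amoxicillin for bacteria and fluconazole for fungi at 200 and 500 respectively as references. Incubation 37 °C for 24 h. Inhibition zone diameter in mm, triplicate, mean ± SD.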

[5] = test system: Aspergillus niger; test: Antimicrobial activity against Aspergillus niger MTCC 292 at 0.02 ml of 1 mg/ml after 24 hrs by cup plate method; type: functional; details: MTCC 292, 24 h, read-out: DIZ; method in brief: as §2
[6] = Cytotoxicity against brine shrimps larvae assessed as mortality after 24 hrs; type: organism-based; details: artemia, in vivo; read-out: ED50
Method in brief: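 Shrimp eggs were hatched in filtered artificial sea water (38 g sea salt/L) in a divided tank. Larvae were exposed in vials at several concentrations under a lamp, and survivors were counted 24 h later. ED50 and 95% confidence intervals were derived from % larvae surviving by Finney probit analysis.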

[7] = test system: Staphylococcus aureus; test: Antimicrobial activity against Staphylococcus aureus MTCC 96 at 0.02 ml of 1 mg/ml after 24 hrs by cup plate method; type: functional; details: MTCC 96, 24 h, read-out: DIZ; method in brief: as §2
[8] = test system: Pseudomonas aeruginosa; test: Antimicrobial activity against Pseudomonas aeruginosa MTCC 1688 at 0.02 ml of 1 mg/ml after 24 hrs by cup plate method; type: functional; details: MTCC 1688, 24 h, read-out: DIZ; method in brief: as §2
[9] = test system: Mus musculus; test: Analgesic activity in Swiss albino mouse assessed as inhibition of acetic acid-induced writhing response at 100 mg/kg, po administered 1 hr before acetic acid challenge after 5 mins; type: functional
[10] = Antioxidant activity assessed as hydroxyl radical scavenging activity after 15 mins; type: functional
Method in brief: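 Deoxyribose degradation mix: 2-deoxy-2-ribose 2.8 mM, KH2PO4–KOH 20 mM pH 7.4, FeCl3, EDTA, H2O2 1.0 mM, ascorbic acid, plus compound in methanol. Incubated 1 h at 37 °C. A 0.5 ml aliquot taken with 1 ml 2.8% TCA and 1 ml 1% TBA, heated 90 °C for 15 min, cooled, A532 read. % inhibition against blank.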

[11] = test system: Escherichia coli; test: Antimicrobial activity against Escherichia coli ESS 2231 at 0.02 ml of 1 mg/ml after 24 hrs by cup plate method; type: functional; details: ESS 2231, 24 h, read-out: DIZ; method in brief: as §2
[12] = test system: Mus musculus; test: Acute toxicity in Swiss albino mouse assessed as gross behavioral changes up to 1500 mg/kg, po; type: organism-based; design: dose 1500 mg/kg, route oral; details: in vivo; method in brief: as §1
[13] = Antioxidant activity assessed as trolox equivalents of cupric reducing antioxidant capacity after 30 mins; type: functional
Method in brief: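 Mix of 1 ml CuCl2 (10 mM), 1 ml ethanolic neocuproine (7.5 mM), 1 ml ammonium acetate buffer (pH 7.0, 1 M), 1 ml compound or standard solution and 0.1 ml water, total 4.1 ml. A450 read after 30 min against reagent blank. TEAC = ε test/ε Trolox.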

[14] = test system: Rattus norvegicus; test: Antiinflammatory activity in Wister rat assessed as inhibition of carrageenan-induced paw edema at 100 mg/kg, po administered 1 hr before carrageenan challenge measured after 3 hrs by plethysmograph analysis; type: functional
Method in brief: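 Rats of either sex, 150–220 g, food withheld 4 h. Compound or diclofenac sodium 100 mg/kg p.o., or 0.5% sodium CMC at 10 ml/kg as vehicle control, given 1 h before 0.05 ml of 1% carrageenan subplantar into the right hind paw. Paw volume read by water-displacement plethysmograph at 0, 30, 60, 120 and 180 min. % edema inhibition = 100(1−Vt/Vc); n=5, control n=6; ANOVA/Dunnett.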

[15] = test system: Bacillus subtilis; test: Antimicrobial activity against Bacillus subtilis MTCC 441 at 0.02 ml of 1 mg/ml after 24 hrs by cup plate method; type: functional; details: MTCC 441, 24 h, read-out: DIZ; method in brief: as §2
[16] = test system: Escherichia coli; test: Antimicrobial activity against Escherichia coli ESS 2231 at 200 ug/ml after 24 hrs by cup plate method; type: functional; details: ESS 2231, 24 h, read-out: DIZ
[17] = test system: Staphylococcus aureus; test: Antimicrobial activity against Staphylococcus aureus MTCC 96 at 200 ug/ml after 24 hrs by cup plate method; type: functional; details: MTCC 96, 24 h, read-out: DIZ
[18] = test system: Bacillus subtilis; test: Antimicrobial activity against Bacillus subtilis MTCC 441 at 200 ug/ml after 24 hrs by cup plate method; type: functional; details: MTCC 441, 24 h, read-out: DIZ
[19] = test system: Pseudomonas aeruginosa; test: Antimicrobial activity against Pseudomonas aeruginosa MTCC 1688 at 200 ug/ml after 24 hrs by cup plate method; type: functional; details: MTCC 1688, 24 h, read-out: DIZ
[20] = test system: Aspergillus niger; test: Antimicrobial activity against Aspergillus niger MTCC 292 at 500 ug/ml after 24 hrs by cup plate method; type: functional; details: MTCC 292, 24 h, read-out: DIZ
[21] = test system: Candida albicans; test: Antimicrobial activity against Candida albicans MTCC 227 at 500 ug/ml after 24 hrs by cup plate method; type: functional; details: MTCC 227, 24 h, read-out: DIZ

SMILES	IC50 [1]	Activity [2]	IC50 [3]	zone of inhibition at 1000 µg/mL [4]	zone of inhibition at 1000 µg/mL [5]	LC50 at 24 h [6]	zone of inhibition at 1000 µg/mL [7]	zone of inhibition at 1000 µg/mL [8]	inhibition in vivo at 100 mg/kg [9]	IC50 [10]	zone of inhibition at 1000 µg/mL [11]	Activity [12]	TEAC (Trolox equivalents) [13]	inhibition in vivo at 100 mg/kg [14]	zone of inhibition at 1000 µg/mL [15]	further results
CC(C)c1ccc(/C=C(/NC(=O)c2ccccc2)C(=O)NC(CS)C(=O)N(C(=O)NC2CCCCC2)C2CCCCC2)cc1 (stereo unspecified)	92.8 µM	Non-toxic	74.7 µM	12.2 mm	14.4 mm	16.7 µg/mL (≈ 27 µM)	12.9 mm	15.4 mm	58.5%	82.2 µM	11.8 mm	Non-toxic	2.36	28.2%	15.2 mm	
CC1(C)S[C@@H]2[C@H](NC(=O)[C@H](N)c3ccc(O)cc3)C(=O)N2[C@H]1C(=O)O [AMOXICILLIN]																zone of inhibition at 200 µg/mL [16]: 22.6 mm; zone of inhibition at 200 µg/mL [17]: 22 mm; zone of inhibition at 200 µg/mL [18]: 21.2 mm; zone of inhibition at 200 µg/mL [19]: 21.4 mm
O=C(NCC(=O)N(C(=O)NC1CCCCC1)C1CCCCC1)/C(=C\c1ccc(O)cc1)NC(=O)c1ccccc1	65.6 µM	Non-toxic	51 µM	13.2 mm	12.4 mm	9.1 µg/mL (≈ 16.6 µM)	13.4 mm	18.5 mm	27.6%	74.7 µM	19.8 mm	Non-toxic	2.91	31.5%	22.4 mm	
O=C(NC(CS)C(=O)N(C(=O)NC1CCCCC1)C1CCCCC1)/C(=C\c1ccccc1)NC(=O)c1ccccc1 (stereo unspecified)	59.5 µM	Non-toxic	44.4 µM	17.4 mm	18.3 mm	3.53 µg/mL (≈ 6.12 µM)	24.4 mm	20.6 mm	56.8%	64.4 µM	25.8 mm	Non-toxic	3.84	43.4%	23.2 mm	
OC(Cn1cncn1)(Cn1cncn1)c1ccc(F)cc1F [FLUCONAZOLE]																zone of inhibition at 500 µg/mL [20]: 24 mm; zone of inhibition at 500 µg/mL [21]: 23.2 mm
O=C(NC(CS)C(=O)N(C(=O)NC1CCCCC1)C1CCCCC1)/C(=C\c1ccc(Cl)cc1)NC(=O)c1ccccc1 (stereo unspecified)	60.7 µM	Non-toxic	57.1 µM	13.5 mm	21.2 mm	10 µg/mL (≈ 16.4 µM)	16.5 mm	17.4 mm	40.8%	66.3 µM	18.3 mm	Non-toxic	2.65	22.8%	18.4 mm	
